Assay results from ChEMBL document CHEMBL4118059, “Hirsutane-Type Sesquiterpenes with Inhibitory Activity of Microglial Nitric Oxide Production from the Red Alga-Derived Fungus Chondrostereum sp. NTOU4196” (J Nat Prod, 2017).

Experiments:
[1] = Cytotoxicity against LPS-induced mouse BV2 cells assessed as cell viability at 20 uM pretreated for 15 mins followed by LPS-stimulation measured after 24 hrs by MTT assay relative to control; assay type: cell-based, BV-2; conditions: LPS-stimulated BV2 cells, read-out: Activity
Summary of the method: (§1)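 BV-2 cells, LPS-activated, exposed to compounds at 2–20 μM. Viability was measured by MTT assay and expressed as mean ± SD of three independent experiments.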

BV-2 [2] = test: Antineuroinflammatory activity in mouse BV2 cells assessed as inhibition of LPS-induced nitric oxide production by measuring nitrite levels at 20 uM pretreated for 15 mins followed by LPS-stimulation measured after 24 hrs by colorimetric method (reference value: 15 +/- 1 uM); assay type: functional
[3] = Cytotoxicity against LPS-induced mouse BV2 cells assessed as cell viability at 10 uM pretreated for 15 mins followed by LPS-stimulation measured after 24 hrs by MTT assay relative to control; assay type: cell-based, BV-2; conditions: LPS-stimulated BV2 cells, read-out: Activity; summary of the method: as §1
[4] = Cytotoxicity against LPS-induced mouse BV2 cells assessed as cell viability at 5 uM pretreated for 15 mins followed by LPS-stimulation measured after 24 hrs by MTT assay relative to control; assay type: cell-based, BV-2; conditions: LPS-stimulated BV2 cells, read-out: Activity; summary of the method: as §1
[5] = Cytotoxicity against LPS-induced mouse BV2 cells assessed as cell viability at 2 uM pretreated for 15 mins followed by LPS-stimulation measured after 24 hrs by MTT assay relative to control; assay type: cell-based, BV-2; conditions: LPS-stimulated BV2 cells, read-out: Activity; summary of the method: as §1
BV-2 [6] = test: Antineuroinflammatory activity in mouse BV2 cells assessed as inhibition of LPS-induced nitric oxide production at 5 uM pretreated for 15 mins followed by LPS-stimulation measured after 24 hrs by colorimetric method relative to control; assay type: functional
BV-2 [7] = test: Antineuroinflammatory activity in mouse BV2 cells assessed as inhibition of LPS-induced nitric oxide production pretreated for 15 mins followed by LPS-stimulation measured after 24 hrs by colorimetric method; assay type: functional, cell-based
BV-2 [8] = test: Antineuroinflammatory activity in mouse BV2 cells assessed as inhibition of LPS-induced nitric oxide production at 20 uM pretreated for 15 mins followed by LPS-stimulation measured after 24 hrs by colorimetric method relative to control; assay type: functional

Compound | viability at 24 h, 20 µM [1] [%] | Activity (BV-2 [2]) [µM] | viability at 24 h, 10 µM [3] [%] | other results
C[C@H]1C(=O)C=C2C=C3C(=O)C(C)(C)C[C@@]3(O)[C@@]21C | 11 | 4 | 23 | –
C[C@@H]1[C@@H](O)C[C@]2(O)[C@H](O)C3=CC(C)(C)C[C@H]3[C@]12C | 87 | 14 | – | –
C[C@@H]1C(=O)C[C@]2(O)C[C@@]3(O)CC(C)(C)C[C@H]3[C@]12C | 83 | 12 | – | –
C=C1C(=O)C[C@@]2(OC)C[C@]3(O)CC(C)(C)C[C@@H]3[C@]12C | 11 | 4 | 11 | viability at 24 h, 5 µM [4]: 30%; viability at 24 h, 2 µM [5]: 47%
C[C@@H]1[C@@H](O)C[C@]2(O)[C@H](O)[C@H]3CC(C)(C)C[C@H]3[C@]12C | 83 | 12 | – | –
C=C1C(=O)C[C@]2(O)[C@H](O)C3=C(CC(C)(C)C3=O)[C@]12C | 69 | 10 | 89 | viability at 24 h, 5 µM [4]: 95%; viability at 24 h, 2 µM [5]: 95%
C=C1C(=O)C=C2C=C3[C@@H](O)C(C)(C)C[C@@]3(O)[C@]12C | 39 | 8 | 77 | inhibition at 5 µM (BV-2 [6]): 53%; inhibition (BV-2 [7]): Dose-dependent effect; viability at 24 h, 5 µM [4]: 87%; viability at 24 h, 2 µM [5]: 94%
C=C1[C@H](O)C[C@]2(O)C[C@]3(O)CC(C)(C)C[C@]3(O)[C@]12C | 67 | 8 | 73 | inhibition at 20 µM (BV-2 [8]): 47%; inhibition (BV-2 [7]): Dose-dependent effect; viability at 24 h, 5 µM [4]: 82%; viability at 24 h, 2 µM [5]: 93%
C[C@H]1C(=O)C[C@]2(O)C[C@@]3(O)CC(C)(C)C[C@H]3[C@]12C | – | 11 | – | –
C[C@H]1[C@@H](O)C[C@]2(O)C[C@@]3(O)CC(C)(C)C[C@H]3[C@]12C | – | 13 | – | –
COc1cc(/C=C/C(=O)CC(=O)/C=C/c2ccc(O)c(OC)c2)ccc1O [CURCUMIN] | – | – | – | IC50 (BV-2 [7]): 6 µM
C[C@@H]1[C@@H](O)C[C@]2(O)CC3=C(CC(C)(C)C3=O)[C@]12C | 97 | 11.6 | – | –
C[C@@H]1[C@@H](O)C[C@]2(O)C=C3C(=CC(C)(C)[C@@H]3O)[C@]12C | 93 | 11 | – | –
C=C1C(=O)C=C2C[C@@]3(O)CC(C)(C)C[C@H]3[C@]12C | 12 | 4 | 22 | –
C[C@H]1C(=O)C=C2C=C3[C@@H](O)C(C)(C)C[C@@]3(O)[C@@]21C | 71 | 12 | – | –
C[C@H]1[C@H](O)C[C@@]2(O)C[C@]3(O)CC(C)(C)C[C@@H]3[C@@]12C | – | 13 | – | –
